Measurements taken from article PMC8463264 (Acta Pharmaceutica Sinica. B, 2020).
Where no end group is shown, it is not given here.

Legend:
zebrafish embryos = assay: Toxicity in zebrafish embryos; format: in vivo
Summary of the method: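 Wild-type embryos dechorionated at 24 hpf with 1 mg/mL pronase in E3, then exposed 24 h in E3 containing peptide. Two independent assays per concentration, each on 10 × 3 embryos. Controls: PBS solvent diluted in E3 matching the highest-dose amount, and pleurocidin peptide NRC-03. Scored at 48 hpf by stereomicroscope: lysis/necrosis, delay/malformations, heart edema/reduced or absent circulation.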

CXCR4-tropic HIV-1 = assay: X4-HIV-1 inhibition assay in TZM-bl reporter cells; format: cell-based; conditions: for fold increase of antiviral (anti-HIV-1) activity over WSC02: ratio of IC50 values vs WSC02
mice = assay: Observation of visible or behavioral adverse effects in mice; format: in vivo, mouse; conditions: administered topically onto the ears or intranasally into lungs of mice
[1] = system: MC903-induced skin inflammation of ears of BALB/c mice; assay: Mouse model of atopic dermatitis; format: in vivo
[2] = system: immune cell infiltration into BAL of BALB/c mice; assay: Mouse model of allergic airway hypereosinophilia; format: in vivo; conditions: for effect on influx of macrophages into BAL: OVA-challenged mice
CXCR4 = CXCR4 (Homo sapiens, UniProt P61073); assay: CXCR4 12G5 antibody competition assay on SupT1 cells; format: binding
Sequence of CXCR4 (P61073 whole entry): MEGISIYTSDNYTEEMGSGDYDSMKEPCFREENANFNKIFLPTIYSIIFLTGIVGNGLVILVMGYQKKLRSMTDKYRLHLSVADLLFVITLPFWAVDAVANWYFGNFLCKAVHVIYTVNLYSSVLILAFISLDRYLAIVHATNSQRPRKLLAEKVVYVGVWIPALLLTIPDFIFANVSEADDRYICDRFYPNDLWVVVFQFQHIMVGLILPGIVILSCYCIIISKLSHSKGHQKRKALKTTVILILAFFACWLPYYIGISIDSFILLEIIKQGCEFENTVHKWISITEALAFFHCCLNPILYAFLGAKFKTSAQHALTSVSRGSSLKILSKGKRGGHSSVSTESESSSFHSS

[3] = system: SupT1 migration towards a CXCL12 gradient; assay: Transwell cell migration assay; format: cell-based
Summary of the method: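 SupT1 cells (0.75 × 10^5) in RPMI with 0.1% BSA go into the upper chamber of a 5 μm polycarbonate transwell, with or without compound, and settle ~15 min. The lower chamber holds buffer with or without 100 ng/mL CXCL12 plus compound. After 4 h of migration at 37 °C (5% CO2), lower-chamber cells are counted by CellTiter-Glo and normalized to CXCL12-only. Mean ± SEM, n = 3; fold values compare IC50s.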

[4] = system: CXCL12-induced intracellular Ca^2+ mobilization in BCR-ABL expressing murine pro/pre B cells; assay: CXCL12-induced Ca2+ mobilization assay; format: cell-based, mouse
[5] = cited from earlier work
[6] = 2.5 nmol/ear every two days, day 11 (disease inducer)
[7] = 16 μmol/kg intranasal, 2 h before each OVA challenge, BAL on day 8, mean ± SEM
[8] = 20 nmol/ear topically daily, day 11, mean ± SEM
[9] = 12.6 μmol/kg intranasal, 2 h before each OVA challenge, BAL on day 8, mean ± SEM
[10] = 315 nmol/ear topically daily, day 11, mean ± SEM

GRRKRKWLRRIGKGVKIIGGAALDHL-NH2 [NRC-03]
toxicity in zebrafish embryos (positive control) (zebrafish embryos; 6 μmol/L, exposure 24 h): acutely toxic

H-IVRWSKKFPCVS [JM#7]
fold increase of antiviral (anti-HIV-1) activity over WSC02 (CXCR4-tropic HIV-1): about 2 fold

H-IVRWSKKVPCVS [WSC02]
visible or behavioral adverse effects (mice): did not observe visible or behavioral adverse effects

C=C1/C(=C\C=C2/CCC[C@]3(C)[C@@H]([C@H](C)/C=C/[C@@H](O)C4CC4)CC[C@@H]23)C[C@@H](O)C[C@@H]1O [MC903, calcipotriol hydrate]
disease score (0-12, Table 3) [1, 6]: 9.4 ± 0.1 | increase of the ear thickness as compared to control [1, 6]: 3.1 ± 0.1 fold

CC[C@H](C)[C@H](N)C(=O)N[C@@H](CC(C)C)C(=O)N[C@@H](CCCNC(=N)N)C(=O)N[C@@H](Cc1c[nH]c2ccccc12)C(=O)N[C@@H](CO)C(=O)N[C@@H](CCCNC(=N)N)C(=O)N[C@@H](CCCCN)C(=O)N[C@@H](CC(C)C)C(=O)N1CCC[C@H]1C(=O)N[C@@H](CS)C(=O)N[C@H](C(=O)N[C@@H](CO)C(=O)O)C(C)C [JM#21]
inhibition of recruitment of B cells into BAL [2, 7]: 71 ± 5% | inhibition of recruitment of T cells into BAL [2, 7]: 73 ± 13% | inhibition of recruitment of eosinophils into BAL [2, 7]: 80 ± 1% | inhibition of recruitment of neutrophils into BAL [2, 7]: 42 ± 15% | effect on influx of macrophages into BAL ([2]; 16 μmol/kg intranasal): not macrophages | IC50 (CXCR4): 220 ± 20 nM | fold more active than AMD3100 in 12G5 competition (CXCR4; vs AMD3100): about 3 fold | fold more active than WSC02 in 12G5 competition (CXCR4; vs WSC02): ~2 fold | toxicity in zebrafish embryos (acute, developmental, cardiotoxicity) (zebrafish embryos; exposure 24 h from 24 hpf, 3, 30 and 300 μmol/L, 60 embryos per group): not toxic | fold more efficient than WSC02 in blocking migration ([3]; vs WSC02): 33 fold | fold more efficient than EPI-X4 in blocking migration ([3]; vs wild type peptide EPI-X4): more than 1400 fold | inhibition of MC903-induced ear thickening ([1]; 400 nmol/ear topically daily, day 11, mean ± SEM): 88 ± 4% | visible or behavioral adverse effects (mice): did not observe visible or behavioral adverse effects

C[C@@H]1C[C@H]2[C@@H]3CCC4=CC(=O)C=C[C@]4(C)[C@@]3(F)[C@@H](O)C[C@]2(C)[C@@]1(O)C(=O)CO [dexamethasone]
inhibition of MC903-induced ear thickening [1, 8]: 96 ± 2% | inhibition of disease score [1, 8]: 97 ± 2%

H-LVRYTKKVPQVSTPTL [EPI-X4]
inhibition of recruitment of B cells into BAL [2, 7]: 54 ± 9% | inhibition of recruitment of T cells into BAL [2, 7]: 61 ± 8% | inhibition of recruitment of eosinophils into BAL [2, 7]: 76 ± 7% | inhibition of recruitment of neutrophils into BAL [2, 7]: 63 ± 7% | effect on influx of macrophages into BAL ([2]; 16 μmol/kg intranasal): not macrophages | IC50 (CXCR4): 3240 ± 620 nM | effect on CXCL12-induced Ca2+ mobilization ([4]; at the tested concentrations): almost inactive | visible or behavioral adverse effects (mice): did not observe visible or behavioral adverse effects

c1cc(CN2CCCNCCNCCCNCC2)ccc1CN1CCCNCCNCCCNCC1 [AMD3100, Plerixafor]
inhibition of recruitment of B cells into BAL [2, 9]: 47 ± 17% | inhibition of recruitment of T cells into BAL [2, 9]: 47 ± 15% | inhibition of recruitment of eosinophils into BAL [2, 9]: 56 ± 13% | inhibition of recruitment of neutrophils into BAL [2, 9]: 57 ± 14% | inhibition of recruitment of total cells into BAL [2, 9]: 41 ± 13% | stability towards plasma proteases [5]: resistant to plasma proteases | IC50 (CXCR4-tropic HIV-1; Human immunodeficiency virus 1, TZM-bl, read-out: IC50±SEM X4-HIV-1): 12 ± 2 nM | inhibition of MC903 induced ear thickness [1, 10]: 25 ± 7% | inhibition of disease score [1, 10]: 18 ± 6% | effect on CXCL12-induced Ca2+ mobilization ([4]; 1 μmol/L compound): reduced Ca^2+ mobilization | effect on CXCL12-induced Ca2+ mobilization ([4]; 10 μmol/L compound): completely abrogated

H-ILRWSKKVPCVS [JM#1]
fold increase of antiviral (anti-HIV-1) activity over WSC02 (CXCR4-tropic HIV-1): 9 fold
